Experimental data from ChEMBL document CHEMBL2390929, “New nitric oxide donating 1,2,4-triazole/oxime hybrids: synthesis, investigation of anti-inflammatory, ulceroginic liability and antiproliferative activities” (Bioorg Med Chem, 2013).

What was measured:
SNB-19 = assay: Cytotoxicity against human SNB19 cells assessed as cell growth at 10^-5 M after 48 hrs by SRB assay; format: functional; details: SNB-19, 48 h, read-out: Activity
How it was run: (§1)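 NCI-60 one-dose screen across nine tumour subpanels. Each agent added once at 10^-5 M, cultures incubated 48 h. Endpoint is sulforhodamine B protein staining read spectrophotometrically. Output is percent growth of treated cells relative to untreated controls.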

[1] = Induction of nitric oxide release in phosphate buffer at pH 7.4 at 0.1 mM after 5 hrs by Griess method in presence of 0.5 mM of N-acetylcysteine; format: physicochemical; details: pH 7.4, 5 h, 100 µM
How it was run: (§2)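 Compound in DMF diluted to final 10^-4 M in 1:1 50 mM phosphate buffer pH 7.4/MeOH with 5×10^-4 M N-acetylcysteine, 37 °C. Aliquot mixed with Griess reagent, 10 min at room temperature, A546 read. Nitrite quantified against sodium nitrite standards (10–80 nmol/mL); NO expressed as mol/mol. n = 4 reaction mixtures per compound.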

SK-MEL-28 = assay: Cytotoxicity against human SK-MEL-28 cells assessed as cell growth at 10^-5 M after 48 hrs by SRB assay; format: functional; details: SK-MEL-28, 48 h, read-out: Activity; how it was run: as §1
A549 = assay: Cytotoxicity against human A549 cells assessed as cell growth at 10^-5 M after 48 hrs by SRB assay; format: functional; details: A549, 48 h, read-out: Activity
How it was run: (§3)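 NCI 60-cell-line primary one-dose screen across nine tumour subpanels. Compound added at a single concentration of 10^-5 M and cultures incubated 48 h. Endpoint was sulforhodamine B protein staining read spectrophotometrically, with growth expressed as percent of untreated control cells.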

[2] = Induction of nitric oxide release in phosphate buffer at pH 7.4 at 0.1 mM after 6 hrs by Griess method in presence of 0.5 mM of N-acetylcysteine; format: physicochemical; details: pH 7.4, 6 h, 100 µM; how it was run: as §2
BT-549 = assay: Cytotoxicity against human BT549 cells assessed as cell growth at 10^-5 M after 48 hrs by SRB assay; format: functional; details: BT-549, 48 h, read-out: Activity; how it was run: as §3
OVCAR-3 = assay: Cytotoxicity against human OVCAR3 cells assessed as cell growth at 10^-5 M after 48 hrs by SRB assay; format: functional; details: OVCAR-3, 48 h, read-out: Activity; how it was run: as §3
Rattus norvegicus [3] = assay: Antiinflammatory activity in albino rat assessed as inhibition of carrageenan-induced paw edema at 0.28 mmol/kg, po after 4 hrs relative to control; format: functional
How it was run: (§4)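 Adult male albino rats (120–140 g), four per group, fasted 24 h with water allowed. Test agent suspended in 0.5% w/v aqueous CMC and given orally at 0.28 mmol/kg; controls received CMC alone. After 30 min, 0.1 mL fresh 1% carrageenan in saline was injected subplantar into the right hind paw and saline into the left. Paw thickness was measured by Vernier caliper; % inhibition = [(VR−VL)control − (VR−VL)treated]/(VR−VL)control ×100. Mean ± SEM, one-way ANOVA.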

UACC-257 = assay: Cytotoxicity against human UACC257 cells assessed as cell growth at 10^-5 M after 48 hrs by SRB assay; format: functional; details: UACC-257, 48 h, read-out: Activity; how it was run: as §1
HCT-15 = assay: Cytotoxicity against human HCT15 cells assessed as cell growth at 10^-5 M after 48 hrs by SRB assay; format: functional; details: HCT-15, 48 h, read-out: Activity; how it was run: as §3
CAKI-1 = assay: Cytotoxicity against human CAKI-1 cells assessed as cell growth at 10^-5 M after 48 hrs by SRB assay; format: functional; details: CAKI-1, 48 h, read-out: Activity; how it was run: as §3
Rattus norvegicus [4] = assay: Antiinflammatory activity in albino rat assessed as inhibition of carrageenan-induced paw edema at 0.28 mmol/kg, po after 1 hr relative to control; format: functional; how it was run: as §4
[5] = Induction of nitric oxide release in phosphate buffer at pH 7.4 at 0.1 mM after 2 hrs by Griess method in presence of 0.5 mM of N-acetylcysteine; format: physicochemical; details: pH 7.4, 2 h, 100 µM; how it was run: as §2
SF-539 = assay: Cytotoxicity against human SF539 cells assessed as cell growth at 10^-5 M after 48 hrs by SRB assay; format: functional; details: SF-539, 48 h, read-out: Activity; how it was run: as §3
MDA-MB-231 = assay: Cytotoxicity against human MDA-MB-231 cells assessed as cell growth at 10^-5 M after 48 hrs by SRB assay; format: functional; details: MDA-MB-231, 48 h, read-out: Activity; how it was run: as §3
MOLT-4 = assay: Cytotoxicity against human MOLT4 cells assessed as cell growth at 10^-5 M after 48 hrs by SRB assay; format: functional; details: MOLT-4, 48 h, read-out: Activity; how it was run: as §3
Rattus norvegicus [6] = assay: Gastrointestinal toxicity in albino rat assessed as ulcer index at 0.28 mmol/kg, po (reference value: 0.60 +/- 0.05); format: organism-based; details: in vivo
OVCAR-5 = assay: Cytotoxicity against human OVCAR5 cells assessed as cell growth at 10^-5 M after 48 hrs by SRB assay; format: functional; details: OVCAR-5, 48 h, read-out: Activity; how it was run: as §3
Rattus norvegicus [7] = assay: Antiinflammatory activity in albino rat assessed as inhibition of carrageenan-induced paw edema at 0.28 mmol/kg, po after 5 hrs relative to control; format: functional; how it was run: as §4
ACHN = assay: Cytotoxicity against human ACHN cells assessed as cell growth at 10^-5 M after 48 hrs by SRB assay; format: functional; details: read-out: Activity; how it was run: as §3
MCF7 = assay: Cytotoxicity against human MCF7 cells assessed as cell growth at 10^-5 M after 48 hrs by SRB assay; format: functional; details: MCF7, 48 h, read-out: Activity; how it was run: as §3
COLO 205 = assay: Cytotoxicity against human COLO205 cells assessed as cell growth at 10^-5 M after 48 hrs by SRB assay; format: functional; details: COLO 205, 48 h, read-out: Activity; how it was run: as §3
UO-31 = assay: Cytotoxicity against human UO31 cells assessed as cell growth at 10^-5 M after 48 hrs by SRB assay; format: functional; details: UO-31, 48 h, read-out: Activity; how it was run: as §1
DU-145 = assay: Cytotoxicity against human DU145 cells assessed as cell growth at 10^-5 M after 48 hrs by SRB assay; format: functional; details: DU-145, 48 h, read-out: Activity; how it was run: as §3
RXF 393 = assay: Cytotoxicity against human RXF393 cells assessed as cell growth at 10^-5 M after 48 hrs by SRB assay; format: functional; details: RXF 393, 48 h, read-out: Activity; how it was run: as §3
OVCAR-4 = assay: Cytotoxicity against human OVCAR4 cells assessed as cell growth at 10^-5 M after 48 hrs by SRB assay; format: functional; details: OVCAR-4, 48 h, read-out: Activity; how it was run: as §3
UACC-62 = assay: Cytotoxicity against human UACC62 cells assessed as cell growth at 10^-5 M after 48 hrs by SRB assay; format: functional; details: UACC-62, 48 h, read-out: Activity; how it was run: as §1
K562 = assay: Cytotoxicity against human K562 cells assessed as cell growth at 10^-5 M after 48 hrs by SRB assay; format: functional; details: K562, 48 h, read-out: Activity; how it was run: as §3
SK-MEL-5 = assay: Cytotoxicity against human SK-MEL-5 cells assessed as cell growth at 10^-5 M after 48 hrs by SRB assay; format: functional; details: SK-MEL-5, 48 h, read-out: Activity; how it was run: as §1
SF-295 = assay: Cytotoxicity against human SF295 cells assessed as cell growth at 10^-5 M after 48 hrs by SRB assay; format: functional; details: SF-295, 48 h, read-out: Activity; how it was run: as §3

SMILES	growth at 10 µM (SNB-19) [%]	Activity [1] [mol/mol]	growth at 10 µM (SK-MEL-28) [%]	growth at 10 µM (A549) [%]	Activity [2] [mol/mol]	growth at 10 µM (BT-549) [%]	growth at 10 µM (OVCAR-3) [%]	inhibition in vivo at 280 µmol/kg (Rattus norvegicus [3]) [%]	growth at 10 µM (UACC-257) [%]	growth at 10 µM (HCT-15) [%]	growth at 10 µM (CAKI-1) [%]	inhibition in vivo at 280 µmol/kg (Rattus norvegicus [4]) [%]	Activity [5] [mol/mol]	growth at 10 µM (SF-539) [%]	growth at 10 µM (MDA-MB-231) [%]	growth at 10 µM (MOLT-4) [%]	UI (Rattus norvegicus [6])	growth at 10 µM (OVCAR-5) [%]	inhibition in vivo at 280 µmol/kg (Rattus norvegicus [7]) [%]	growth at 10 µM (ACHN) [%]	other results
COc1ccc(-c2nnc(SC/C(=N/O)c3ccccc3)n2-c2ccccc2)cc1OC	101	0.23	113	90.1	0.17	92.4	106	81	101	98.3	98.4	55	0.17	103	87.5	81.8	5.71	100	78	95.4	growth at 10 µM (MCF7): 100%; growth at 10 µM (COLO 205): 100%; growth at 10 µM (UO-31): 80.1%; growth at 10 µM (DU-145): 114%; growth at 10 µM (RXF 393): 102%; growth at 10 µM (OVCAR-4): 90.4%; growth at 10 µM (UACC-62): 89.5%; growth at 10 µM (K562): 88.7%; growth at 10 µM (SK-MEL-5): 85.8%
CCn1c(SC/C(=N/O)c2ccccc2)nnc1-c1ccccc1	99	0.14	106	101	0.13	115	121	73	104	101	89	65	0.08	93.7	94.6	94.8	1.78	96.8	71	105	growth at 10 µM (SF-295): 109%; growth at 10 µM (MCF7): 112%; growth at 10 µM (COLO 205): 115%; growth at 10 µM (UO-31): 91.5%; growth at 10 µM (DU-145): 107%; growth at 10 µM (RXF 393): 117%; growth at 10 µM (OVCAR-4): 85.5%; growth at 10 µM (UACC-62): 86.2%; growth at 10 µM (K562): 86%; growth at 10 µM (SK-MEL-5): 100%
C=CCn1c(SC/C(=N\O)c2ccccc2)nnc1-c1ccc(OC)c(OC)c1	99.5	0.24	99	98.1	0.13	124	110	78	102	99	90	53	0.15	95.6	94.4	85.3	1.82	107	69	97.8	growth at 10 µM (SF-295): 104%; growth at 10 µM (MCF7): 105%; growth at 10 µM (COLO 205): 106%; growth at 10 µM (UO-31): 77.9%; growth at 10 µM (DU-145): 114%; growth at 10 µM (RXF 393): 117%; growth at 10 µM (OVCAR-4): 91%; growth at 10 µM (UACC-62): 99.9%; growth at 10 µM (K562): 90.8%; growth at 10 µM (SK-MEL-5): 101%
O/N=C(/CSc1nnc(-c2ccccc2)n1-c1ccccc1)c1ccccc1	84.8	0.15	118	88.6	0.09	111	92.3	79	87.6	101	85.4	60	0.1	120	68.4	84.8	2.53	125	75	117	growth at 10 µM (SF-295): 88%; growth at 10 µM (MCF7): 129%; growth at 10 µM (COLO 205): 107%; growth at 10 µM (UO-31): 77.4%; growth at 10 µM (DU-145): 99.2%; growth at 10 µM (RXF 393): 108%; growth at 10 µM (OVCAR-4): 86.6%; growth at 10 µM (UACC-62): 87.7%; growth at 10 µM (K562): 74.6%; growth at 10 µM (SK-MEL-5): 89.2%
CCn1c(SC/C(=N/O)c2ccccc2)nnc1-c1ccc(OC)c(OC)c1	99.9	0.25	103	95.7	0.2	134	106	82	104	105	102	61	0.13	100	104	87.4	1.58	107	71	103	growth at 10 µM (SF-295): 146%; growth at 10 µM (MCF7): 118%; growth at 10 µM (COLO 205): 93.5%; growth at 10 µM (UO-31): 85.4%; growth at 10 µM (DU-145): 112%; growth at 10 µM (RXF 393): 114%; growth at 10 µM (OVCAR-4): 97.5%; growth at 10 µM (UACC-62): 95.5%; growth at 10 µM (K562): 93.4%; growth at 10 µM (SK-MEL-5): 96.3%
COc1ccc(-c2nnc(SC/C(=N/O)c3ccccc3)n2-c2ccccc2)cc1	97.3	0.15	117	85	0.12	90.5	111	80	98	95.1	96.5	58	0.08	107	117	70.3	7.57	109	73	107	growth at 10 µM (SF-295): 89.5%; growth at 10 µM (MCF7): 104%; growth at 10 µM (COLO 205): 116%; growth at 10 µM (UO-31): 87.1%; growth at 10 µM (DU-145): 119%; growth at 10 µM (RXF 393): 108%; growth at 10 µM (OVCAR-4): 86.4%; growth at 10 µM (UACC-62): 94.3%; growth at 10 µM (K562): 82.1%; growth at 10 µM (SK-MEL-5): 93.9%
